Where no end group is shown, it is not given here.
How the values were obtained:
[1] = biological target: Grb2 SH3C; settings: read-out: Kd towards Grb2 SH3C; cited from earlier work
[2] = biological target: Grb2 SH3C domain (Homo sapiens, UniProt P62993); test: Surface plasmon resonance; format: binding; settings: for SPR classification (binder / non-binder) / SPR observed binding behavior (stoichiometry): 50 and 100 µM compound; for SPR classification (binder / non-binder): cut-off 5 RU at 100 µM (KD ≤ 1 mM); for SPR binding behavior above concentrations of 200 µM: compound > 200 µM; for SPR observed binding behavior (stoichiometry): maximum theoretical response 56 RU for 1:1 binding
In short: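 Untagged human Grb2 SH3C amine-coupled (EDC/NHS; 100 µM, pH 4.0 acetate) to a CM5 chip at 1500 RU. Compound in HBS-N (10 mM Hepes pH 7.4, 150 mM NaCl) with 5.0% DMSO and 0.01% Tween 20, injected 120 s at 40 µL/min, 25 °C. Double referenced against protein-free cell and buffer blank. DMSO-only and Gab2b peptide (24 µM) controls were run.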

[3] = biological target: Grb2 SH3C (Homo sapiens, UniProt P62993); test: Isothermal titration calorimetry; format: binding; settings: 1 mM compound titrated into 20 µM Grb2 SH3C, 25 °C
In short: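 Purified Grb2 SH3C (20 µM) in 50 mM Hepes pH 7.5, 50 mM NaCl, 0.5% DMSO, clarified and degassed, 25 °C. Compound (1 mM, same buffer) injected once at 4 µL, then 18 × 15 µL. Heat peaks integrated per mole of compound and plotted against compound:protein molar ratio.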

[4] = biological target: Grb2 SH3C – Gab2b peptide interaction (Homo sapiens, UniProt P62993); test: Biochemical competition assay; format: binding; settings: for Hill slope of inhibition curve: concentration-response; for competition assay result in words: compound 5 mM
In short: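 Then 30 min with streptavidin-sepharose beads carrying biotinylated Gab2b peptide; washed with PBS-T. Bound protein read by SDS-PAGE, Coomassie and densitometry, normalised to no-inhibitor control (100%). Sigmoidal inhibition fit by nonlinear regression.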

[5] = Solubility / precipitation observed while handling in the competition assay; format: physicochemical

Grb2 SH3C – Gab2b peptide interaction, sequence (P62993 156-215 limits assumed): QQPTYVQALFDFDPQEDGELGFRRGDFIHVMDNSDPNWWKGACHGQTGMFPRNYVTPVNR
Grb2 SH3C domain, sequence (P62993 156-215 limits assumed): as above
Grb2 SH3C (Homo sapiens, UniProt P62993), sequence (P62993 156-215 limits assumed): as above

Compound | SPR classification (binder / non-binder) [2] | SPR observed binding behavior (stoichiometry) [2] | competition assay result in words [4] | also measured
15-mer Gab2 peptide: positive control Gab2b peptide; sequence: IQPPPVNRNLKPDRK-amide (IQPPPVNRNLKPDRK-NH2) | – | – | – | Kd [1]: 3.2 µM
CC1(C)N=C(N)N=C(N)N1c1cccc(OCc2cccc(N)c2)c1.Cl [compound 1] | binders | – | – | –
CC1(C)N=C(N)N=C(N)N1c1cccc(CCCCc2cccc(N)c2)c1.Cl [compound 3, 1-(3-(4-(3-Aminophenyl)butyl)phenyl)-6,6-dime thyl-1,6-dihydro-1,3,5-triazine-2,4-diamine•HCl] | binders | – | – | ITC response [3]: no measurable response above background; SPR binding behavior above concentrations of 200 µM [2]: superstoichiometric binding; Hill slope of inhibition curve [4]: −3.1
CC1(C)N=C(N)N=C(N)N1c1cccc(/C=C/C=C/c2cccc([N+](=O)[O-])c2)c1.Cl [compound 5, 6,6-Dimethyl-1-(3-((1E,3E)-4-(3-nitrophenyl)buta-1,3-dien-1-yl)phenyl)-1,6-dihydro-1,3,5-triazine-2,4-diamine•HCl] | binders | superstoichiometric | – | ITC response [3]: significant reaction heats; SPR binding behavior above concentrations of 200 µM [2]: superstoichiometric binding; Hill slope of inhibition curve [4]: −5.0; fold increase in affinity relative to compound 3 ([4]; ratio of apparent IC50 values): 18 fold
CC1(C)N=C(N)N=C(N)N1c1cccc(OCCOc2cccc(N)c2)c1.Cl [compound 9] | binders | superstoichiometric | no activity | –
CC1(C)N=C(N)N=C(N)N1c1cc(C(F)(F)F)cc(C(F)(F)F)c1.Cl [compound 11] | no activity | – | no activity | –
CC1(C)N=C(N)N=C(N)N1c1cccc(OCC#N)c1.Cl [compound 41] | binders | – | – | SPR binding behavior above concentrations of 200 µM [2]: superstoichiometric binding; inhibition in concentration-response experiment ([4]; dose range up to 20 mM, data not shown): unquantifiably weak inhibition
CC(=O)c1ccc(/N=N/c2c(N)nc(N)nc2N)cc1 [compound 46] | binders | – | – | aqueous solubility [5]: poor aqueous solubility
Br.CC1(C)N=C(N)N=C(N)N1c1cccc(CO)c1 [compound 47] | no activity | – | no activity | –
Cl.Cl.NC1CCC(NC2CCC(N)CC2)CC1 (centres unmarked) [compound 147] | binders | superstoichiometric | – | SPR dissociation [2]: long dissociation time; SPR response relative to the maximum theoretical response [2]: over 10 times; SPR response level ([2]; maximum theoretical response 56 RU): ~600 RU
Cc1ccc(O)c(C2CC(=O)NC(N)=N2)c1 (centres unmarked) [compound 156] | binders | – | – | SPR sensorgram quality [2]: poor sensorgram shape
Cc1ccc(C(/C=C/c2ccccc2)=N/NC(=N)N)cc1.Cl [compound 164] | binders | superstoichiometric | nearly complete inhibition | precipitation during the assay ([5]; competition assay buffer, compound 5 mM): precipitated during the assay

— PMC3594550 (Bioorganic & medicinal chemistry, 2012)
